Data taken from ChEMBL document CHEMBL1144836, “Constituents of the sea cucumber Cucumaria okhotensis. Structures of okhotosides B1-B3 and cytotoxic activities of some glycosides from this species” (J Nat Prod, 2008).

Columns and labels:
HeLa = test: Cytotoxicity against human HeLa cells; assay type: functional, cell-based
Outline: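 HeLa cells seeded at 6000 cells/well and cultured 12 h in RPMI with 10% FBS. Medium then replaced with 5% FBS-RPMI containing test concentrations, 22 h incubation. MTS added and reduction read 2 h later by absorbance at 492 nm, with 690 nm as background.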

[1] = Decrease in EGF induced AP1 dependent transcription in mouse […] cells at 1.1 ug/ml by luciferase assay; assay type: functional; set-up: scale not given: the % may be the effect or the level left
Outline: (§1)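 JB6-LucAP-1 reporter cells activated with EGF (10 ng/mL), TPA (20 ng/mL) or UVB (4 kJ/m2), plated at 6 × 10^3/well in 5% FBS/MEM and kept 24 h. Compound added in 0.1% FBS-MEM for 24 h. Cells lysed 1 h at room temperature, then luciferase luminescence read. Two independent experiments, five samples per concentration.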

[2] = Increase in p53 dependent transcription in mouse JB6 Cl41 cells at 1.8 ug/ml by luciferase assay; assay type: functional
Outline: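 JB6-Lucp53 reporter cells, not activated, plated at 6 × 10^3/well in 5% FBS/MEM and kept 24 h. Compound added in 0.1% FBS-MEM for 24 h. Cells lysed 1 h at room temperature, then luciferase luminescence read. Two independent experiments, five samples per concentration.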

[3] = Decrease in EGF induced NFKappaB dependent transcription in mouse JB6 Cl41 cells at 0.7 ug/ml by luciferase assay; assay type: functional; set-up: scale not given: the % may be the effect or the level left
Outline: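 JB6-LucNF-κB reporter cells activated with EGF (10 ng/mL), plated at 6 × 10^3/well in 5% FBS/MEM and kept 24 h. Compound added in 0.1% FBS-MEM for 24 h. Cells lysed 1 h at room temperature, then luciferase luminescence read. Two independent experiments, five samples per concentration.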

THP-1 = test: Cytotoxicity against human THP1 cells; assay type: functional, cell-based
[4] = Decrease in UVB induced AP1 dependent transcription in mouse JB6 Cl41 cells at 0.7 ug/ml by luciferase assay; assay type: functional; set-up: scale not given: the % may be the effect or the level left; outline: as §1
[5] = Cytotoxicity against mouse JB6Cl41 cells; assay type: functional, cell-based; settings: JB6 Cl41
[6] = Decrease in TPA induced AP1 dependent transcription in mouse JB6 Cl41 cells at 1.1 ug/ml by luciferase assay; assay type: functional; set-up: scale not given: the % may be the effect or the level left; outline: as §1
[7] = Inhibition EGF induced mouse JB6 P+Cl41 cells colony formation in soft agar; assay type: functional
Outline: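 JB6 P+ Cl41 cells (8 × 10^3/mL) activated with EGF (10 ng/mL), in 0.33% BME agar with 10% FBS over a 0.5% BME agar layer, compound in both layers. Kept 1 week at 37 °C, 5% CO2. Colonies scored by microscopy and INCC50 derived. Two independent experiments in triplicate.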

Row | SMILES | IC50 (HeLa) [µg/mL] | Activity [1] [%] | Activity [2] [%] | Activity [3] [%] | IC50 (THP-1) [µg/mL] | Activity [4] [%] | IC50 [5] [µg/mL] | Activity [6] [%] | INCC50 [7] [µg/mL]
1 | C=C(C)CCC[C@]1(C)OC(=O)C23CC[C@H]4C(=CC[C@H]5C(C)(C)C(O[C@@H]6OC[C@@H](OS(=O)(=O)[O-])[C@H](O)[C@H]6O[C@@H]6O[C@H](CO)[C@@H](O[C@@H]7O[C@H](CO)[C@@H](O)[C@H](O[C@@H]8O[C@H](CO)[C@@H](O)[C@H](OC)[C@H]8O)[C@H]7O)[C@H](O)[C@H]6O[C@@H]6OC[C@@H](O)[C@H](O)[C@H]6O)CC[C@]45C)[C@]2(C)C[C@H](OC(C)=O)C31.[Na+] (stereo partly specified) [OKHOTOSIDE B1] | 34 |  |  |  |  |  |  |  | 
2 | C=C(C)CCC[C@]1(C)OC(=O)C23CC[C@H]4C(=CC[C@H]5C(C)(C)C(O[C@@H]6OC[C@@H](OS(=O)(=O)[O-])[C@H](O)[C@H]6O[C@@H]6O[C@H](CO)[C@@H](O[C@@H]7O[C@H](COS(=O)(=O)[O-])[C@@H](O)[C@H](O[C@@H]8O[C@H](CO)[C@@H](O)[C@H](OC)[C@H]8O)[C@H]7O)[C@H](O)[C@H]6O[C@@H]6OC[C@@H](O)[C@H](O)[C@H]6O)CC[C@]45C)[C@]2(C)C[C@H](OC(C)=O)C31.[Na+].[Na+] (stereo partly specified) [OKHOTOSIDE B2] | 13 |  |  |  |  |  |  |  | 
3 | CO[C@@H]1[C@@H](O)[C@H](O[C@@H]2[C@@H](O)[C@H](O[C@H]3[C@H](O)[C@@H](O[C@@H]4OC[C@@H](O)[C@H](O)[C@H]4O)[C@H](O[C@H]4[C@H](OC5CC[C@]6(C)[C@H]7CCC89C(=O)O[C@@](C)(CCCC(C)C)C8[C@@H](OC(C)=O)C[C@@]9(C)C7=CC[C@H]6C5(C)C)OC[C@@H](OS(=O)(=O)[O-])[C@@H]4O)O[C@@H]3C)OC[C@H]2O)O[C@H](CO)[C@H]1O.[Na+] (stereo partly specified) [FRONDOSIDE A] | 2.1 | 51 | 39 | 37 | 4.5 | 41 | 5.9 | 20 | 0.8
